Experimental data taken from ChEMBL document CHEMBL1629494, “New amino acid esters of salicylanilides active against MDR-TB and other microbes” (Eur J Med Chem, 2010).
Values after ≈ are worked out from the molar mass of the structure shown.

Tests used:
Type in all cases: functional
[1] = system: Mycobacterium tuberculosis; experiment: Antimycobacterial activity against drug-sensitive Mycobacterium tuberculosis
Mycobacterium avium [2] = experiment: Antimycobacterial activity against Mycobacterium avium
Mycobacterium kansasii [3] = experiment: Antimycobacterial activity against Mycobacterium kansasii
[4] = system: Mycobacterium tuberculosis; experiment: Antimycobacterial activity against Mycobacterium tuberculosis H37Rv 331/88 after 14 days by micromethod; conditions: H37Rv 331/88, 336 h
Method in brief: (§1)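 Micromethod in Sula semisynthetic medium, with compounds added as DMSO solutions at 1000, 500, 250, 125, 62, 32, 16, 8, 4, 2, 1, 0.5, 0.25. Inoculum dilutions: H37Rv 10^-3; M. avium 330/88 10^-5; M. kansasii 235/80 10^-4; M. kansasii 6509/96 10^-5. Incubated at 37 °C, read at 14 and 21 days, and at 7 days for M. kansasii. MIC was the lowest concentration inhibiting growth.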

[5] = system: Mycobacterium tuberculosis; experiment: Antimycobacterial activity against Mycobacterium tuberculosis H37Rv 331/88 after 21 days by micromethod; conditions: H37Rv 331/88, 504 h; method in brief: as §1
Mycobacterium avium [6] = experiment: Antimycobacterial activity against multidrug-resistant Mycobacterium avium 330/88 after 14 days by micromethod; conditions: 330/88, 336 h; method in brief: as §1
Mycobacterium avium [7] = experiment: Antimycobacterial activity against multidrug-resistant Mycobacterium avium 330/88 after 21 days by micromethod; conditions: 330/88, 504 h; method in brief: as §1
Mycobacterium kansasii [8] = experiment: Antimycobacterial activity against Mycobacterium kansasii 235/80 after 7 days by micromethod; conditions: 235/80, 168 h; method in brief: as §1
Mycobacterium kansasii [9] = experiment: Antimycobacterial activity against Mycobacterium kansasii 235/80 after 14 days by micromethod; conditions: 235/80, 336 h; method in brief: as §1
Mycobacterium kansasii [10] = experiment: Antimycobacterial activity against Mycobacterium kansasii 235/80 after 21 days by micromethod; conditions: 235/80, 504 h; method in brief: as §1
Mycobacterium kansasii [11] = experiment: Antimycobacterial activity against Mycobacterium kansasii 6509/96 after 7 days by micromethod; conditions: 6509/96, 168 h; method in brief: as §1
Mycobacterium kansasii [12] = experiment: Antimycobacterial activity against Mycobacterium kansasii 6509/96 after 14 days by micromethod; conditions: 6509/96, 336 h; method in brief: as §1
Mycobacterium kansasii [13] = experiment: Antimycobacterial activity against Mycobacterium kansasii 6509/96 after 21 days by micromethod; conditions: 6509/96, 504 h; method in brief: as §1
Enterococcus sp. [14] = experiment: Antibacterial activity against Enterococcus sp. J14365/08 after 48 hrs by broth microdilution method; conditions: J14365/08, 48 h
Method in brief: (§2)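 Broth microdilution following […], with twofold compound dilutions in Mueller-Hinton bouillon. Incubated 24 and 48 h at 35 °C in the dark in a humid atmosphere. MIC (IC80) was taken as ≥80% growth reduction versus control, read visually and photometrically.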

Escherichia coli [15] = experiment: Antibacterial activity against Escherichia coli CCM 4517 after 24 hrs by broth microdilution method; conditions: CCM 4517, 24 h; method in brief: as §2
Escherichia coli [16] = experiment: Antibacterial activity against Escherichia coli CCM 4517 after 48 hrs by broth microdilution method; conditions: CCM 4517, 48 h; method in brief: as §2
Klebsiella pneumoniae [17] = experiment: Antibacterial activity against Klebsiella pneumoniae D11750/08 after 24 hrs by broth microdilution method; conditions: D11750/08, 24 h; method in brief: as §2
Klebsiella pneumoniae [18] = experiment: Antibacterial activity against Klebsiella pneumoniae D11750/08 after 48 hrs by broth microdilution method; conditions: D11750/08, 48 h; method in brief: as §2
Candida albicans [19] = experiment: Antifungal activity against Candida albicans ATCC 44859 after 24 hrs by broth microdilution method; conditions: ATCC 44859, 24 h
Candida albicans [20] = experiment: Antifungal activity against Candida albicans ATCC 44859 after 48 hrs by broth microdilution method; conditions: ATCC 44859, 48 h
Candida tropicalis [21] = experiment: Antifungal activity against Candida tropicalis 156 after 24 hrs by broth microdilution method; conditions: Candida tropicalis, 156, 24 h
Candida tropicalis [22] = experiment: Antifungal activity against Candida tropicalis 156 after 48 hrs by broth microdilution method; conditions: Candida tropicalis, 156, 48 h
Pichia kudriavzevii [23] = experiment: Antifungal activity against Candida krusei E28 after 24 hrs by broth microdilution method; conditions: E28, 24 h
Pichia kudriavzevii [24] = experiment: Antifungal activity against Candida krusei E28 after 48 hrs by broth microdilution method; conditions: E28, 48 h
Nakaseomyces glabratus [25] = experiment: Antifungal activity against Candida glabrata 20/I after 24 hrs by broth microdilution method
Nakaseomyces glabratus [26] = experiment: Antifungal activity against Candida glabrata 20/I after 48 hrs by broth microdilution method
Trichosporon beigelii [27] = experiment: Antifungal activity against Trichosporon beigelii 1188 after 24 hrs by broth microdilution method; conditions: Trichosporon beigelii, 1188, 24 h
Trichosporon beigelii [28] = experiment: Antifungal activity against Trichosporon beigelii 1188 after 48 hrs by broth microdilution method; conditions: Trichosporon beigelii, 1188, 48 h
Aspergillus fumigatus [29] = experiment: Antifungal activity against Aspergillus fumigatus 231 after 24 hrs by broth microdilution method; conditions: Aspergillus fumigatus, 231, 24 h
Aspergillus fumigatus [30] = experiment: Antifungal activity against Aspergillus fumigatus 231 after 48 hrs by broth microdilution method; conditions: Aspergillus fumigatus, 231, 48 h
Lichtheimia corymbifera [31] = experiment: Antifungal activity against Absidia corymbifera 272 after 24 hrs by broth microdilution method; conditions: Lichtheimia corymbifera, 272, 24 h
Lichtheimia corymbifera [32] = experiment: Antifungal activity against Absidia corymbifera 272 after 48 hrs by broth microdilution method; conditions: Lichtheimia corymbifera, 272, 48 h
[33] = system: Trichophyton mentagrophytes; experiment: Antifungal activity against Trichophyton mentagrophytes after 24 hrs by broth microdilution method
[34] = system: Trichophyton mentagrophytes; experiment: Antifungal activity against Trichophyton mentagrophytes after 48 hrs by broth microdilution method
Staphylococcus aureus [35] = experiment: Antibacterial activity against Staphylococcus aureus CCM 4516/08 after 24 hrs by broth microdilution method; conditions: CCM 4516/08, 24 h; method in brief: as §2
Staphylococcus aureus [36] = experiment: Antibacterial activity against Staphylococcus aureus CCM 4516/08 after 48 hrs by broth microdilution method; conditions: CCM 4516/08, 48 h; method in brief: as §2
Staphylococcus aureus [37] = experiment: Antibacterial activity against methicillin-resistant Staphylococcus aureus H5996/08 after 24 hrs by broth microdilution method; conditions: H5996/08, 24 h; method in brief: as §2
Staphylococcus aureus [38] = experiment: Antibacterial activity against methicillin-resistant Staphylococcus aureus H5996/08 after 48 hrs by broth microdilution method; conditions: H5996/08, 48 h; method in brief: as §2
[39] = system: Staphylococcus epidermidis; experiment: Antibacterial activity against Staphylococcus epidermidis H6966/08 after 24 hrs by broth microdilution method; conditions: H6966/08, 24 h; method in brief: as §2
[40] = system: Staphylococcus epidermidis; experiment: Antibacterial activity against Staphylococcus epidermidis H6966/08 after 48 hrs by broth microdilution method; conditions: H6966/08, 48 h; method in brief: as §2
Enterococcus sp. [41] = experiment: Antibacterial activity against Enterococcus sp. J14365/08 after 24 hrs by broth microdilution method; conditions: J14365/08, 24 h; method in brief: as §2

CC(=O)N[C@@H](Cc1ccccc1)C(=O)Oc1ccc(Cl)cc1C(=O)Nc1cccc(Cl)c1
MIC [1]: 1 µM (≈ 0.471 µg/mL)
MIC (Mycobacterium avium [2]): 1 µM (≈ 0.471 µg/mL)
MIC (Mycobacterium kansasii [3]): 1 µM (≈ 0.471 µg/mL)
MIC [4]: 2 µM (≈ 0.943 µg/mL)
MIC [5]: 4 µM (≈ 1.89 µg/mL)
MIC (Mycobacterium avium [6]): 8 µM (≈ 3.77 µg/mL)
MIC (Mycobacterium avium [7]): 32 µM (≈ 15.1 µg/mL)
MIC (Mycobacterium kansasii [8]): 8 µM (≈ 3.77 µg/mL)
MIC (Mycobacterium kansasii [9]): 8 µM (≈ 3.77 µg/mL)
MIC (Mycobacterium kansasii [10]): 8 µM (≈ 3.77 µg/mL)
MIC (Mycobacterium kansasii [11]): 2 µM (≈ 0.943 µg/mL)
MIC (Mycobacterium kansasii [12]): 8 µM (≈ 3.77 µg/mL)
MIC (Mycobacterium kansasii [13]): 8 µM (≈ 3.77 µg/mL)

CC(=O)N[C@@H](Cc1ccccc1)C(=O)Oc1cc(Cl)ccc1C(=O)Nc1cccc(Cl)c1
MIC (Enterococcus sp. [14]): > 125 µM
MIC (Escherichia coli [15]): > 125 µM
MIC (Escherichia coli [16]): > 125 µM
MIC (Klebsiella pneumoniae [17]): > 125 µM
MIC (Klebsiella pneumoniae [18]): > 125 µM
MIC (Candida albicans [19]): > 125 µM
MIC (Candida albicans [20]): > 125 µM
MIC (Candida tropicalis [21]): > 125 µM
MIC (Candida tropicalis [22]): > 125 µM
MIC (Pichia kudriavzevii [23]): > 125 µM
MIC (Pichia kudriavzevii [24]): > 125 µM
MIC (Nakaseomyces glabratus [25]): > 125 µM
MIC (Nakaseomyces glabratus [26]): > 125 µM
MIC (Trichosporon beigelii [27]): 125 µM (≈ 58.9 µg/mL)
MIC (Trichosporon beigelii [28]): > 125 µM
MIC (Aspergillus fumigatus [29]): > 125 µM
MIC (Aspergillus fumigatus [30]): > 125 µM
MIC (Lichtheimia corymbifera [31]): 62.5 µM (≈ 29.5 µg/mL)
MIC (Lichtheimia corymbifera [32]): > 125 µM
MIC [33]: 62.5 µM (≈ 29.5 µg/mL)
MIC [34]: > 125 µM
MIC [1]: 1 µM (≈ 0.471 µg/mL)
MIC (Mycobacterium avium [2]): 1 µM (≈ 0.471 µg/mL)
MIC (Mycobacterium kansasii [3]): 1 µM (≈ 0.471 µg/mL)
MIC [4]: 2 µM (≈ 0.943 µg/mL)
MIC [5]: 4 µM (≈ 1.89 µg/mL)
MIC (Mycobacterium avium [6]): 4 µM (≈ 1.89 µg/mL)
MIC (Mycobacterium avium [7]): 8 µM (≈ 3.77 µg/mL)
MIC (Mycobacterium kansasii [8]): 4 µM (≈ 1.89 µg/mL)
MIC (Mycobacterium kansasii [9]): 4 µM (≈ 1.89 µg/mL)
MIC (Mycobacterium kansasii [10]): 8 µM (≈ 3.77 µg/mL)
MIC (Mycobacterium kansasii [11]): 2 µM (≈ 0.943 µg/mL)
MIC (Mycobacterium kansasii [12]): 4 µM (≈ 1.89 µg/mL)
MIC (Mycobacterium kansasii [13]): 8 µM (≈ 3.77 µg/mL)
MIC (Staphylococcus aureus [35]): 31.2 µM (≈ 14.7 µg/mL)
MIC (Staphylococcus aureus [36]): 125 µM (≈ 58.9 µg/mL)
MIC (Staphylococcus aureus [37]): 125 µM (≈ 58.9 µg/mL)
MIC (Staphylococcus aureus [38]): 125 µM (≈ 58.9 µg/mL)
MIC [39]: 62.5 µM (≈ 29.5 µg/mL)
MIC [40]: 125 µM (≈ 58.9 µg/mL)
MIC (Enterococcus sp. [41]): 125 µM (≈ 58.9 µg/mL)

CC(=O)N[C@@H](Cc1ccccc1)C(=O)Oc1ccc(Cl)cc1C(=O)Nc1ccc(Cl)cc1
MIC (Enterococcus sp. [14]): > 125 µM
MIC (Escherichia coli [15]): > 125 µM
MIC (Escherichia coli [16]): > 125 µM
MIC (Klebsiella pneumoniae [17]): > 125 µM
MIC (Klebsiella pneumoniae [18]): > 125 µM
MIC (Candida albicans [19]): > 125 µM
MIC (Candida albicans [20]): > 125 µM
MIC (Candida tropicalis [21]): > 125 µM
MIC (Candida tropicalis [22]): > 125 µM
MIC (Pichia kudriavzevii [23]): > 125 µM
MIC (Pichia kudriavzevii [24]): > 125 µM
MIC (Nakaseomyces glabratus [25]): > 125 µM
MIC (Nakaseomyces glabratus [26]): > 125 µM
MIC (Trichosporon beigelii [27]): 3.9 µM (≈ 1.84 µg/mL)
MIC (Trichosporon beigelii [28]): 3.9 µM (≈ 1.84 µg/mL)
MIC (Aspergillus fumigatus [29]): 31.2 µM (≈ 14.7 µg/mL)
MIC (Aspergillus fumigatus [30]): 125 µM (≈ 58.9 µg/mL)
MIC (Lichtheimia corymbifera [31]): 3.9 µM (≈ 1.84 µg/mL)
MIC (Lichtheimia corymbifera [32]): 15.6 µM (≈ 7.36 µg/mL)
MIC [33]: 31.2 µM (≈ 14.7 µg/mL)
MIC [34]: 62.5 µM (≈ 29.5 µg/mL)
MIC [1]: 1 µM (≈ 0.471 µg/mL)
MIC (Mycobacterium avium [2]): 1 µM (≈ 0.471 µg/mL)
MIC (Mycobacterium kansasii [3]): 1 µM (≈ 0.471 µg/mL)
MIC [4]: 4 µM (≈ 1.89 µg/mL)
MIC [5]: 4 µM (≈ 1.89 µg/mL)
MIC (Mycobacterium avium [6]): 8 µM (≈ 3.77 µg/mL)
MIC (Mycobacterium avium [7]): 16 µM (≈ 7.54 µg/mL)
MIC (Mycobacterium kansasii [8]): 4 µM (≈ 1.89 µg/mL)
MIC (Mycobacterium kansasii [9]): 4 µM (≈ 1.89 µg/mL)
MIC (Mycobacterium kansasii [10]): 4 µM (≈ 1.89 µg/mL)
MIC (Mycobacterium kansasii [11]): 2 µM (≈ 0.943 µg/mL)
MIC (Mycobacterium kansasii [12]): 4 µM (≈ 1.89 µg/mL)
MIC (Mycobacterium kansasii [13]): 8 µM (≈ 3.77 µg/mL)
MIC (Staphylococcus aureus [35]): 62.5 µM (≈ 29.5 µg/mL)
MIC (Staphylococcus aureus [36]): > 125 µM
MIC (Staphylococcus aureus [37]): 125 µM (≈ 58.9 µg/mL)
MIC (Staphylococcus aureus [38]): > 125 µM
MIC [39]: 125 µM (≈ 58.9 µg/mL)
MIC [40]: > 125 µM
MIC (Enterococcus sp. [41]): 125 µM (≈ 58.9 µg/mL)
